Measured values as given in ChEMBL document CHEMBL1142492 (J Med Chem, 2008).

Legend:
[1] = target: Mitogen-activated protein kinase kinase kinase 11 (Homo sapiens) (UniProt Q16584); test: Inhibition of MLK3 at 3 uM
[2] = target: 5-hydroxytryptamine receptor 1A (Homo sapiens) (UniProt P08908); test: Inhibition of human 5HT1A receptor at 3 uM
In short: (§1)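 Counter-screen binding/enzyme panel at single 3 μM, n=2; results as percent inhibition. Species per target as listed (rat NMDA, GABAA sites; human receptors, transporters; rabbit ACE).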

[3] = target: Mitogen-activated protein kinase 1 (Homo sapiens) (UniProt P28482); test: Inhibition of ERK2 at 3 uM
In short: (§2)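 Single-concentration kinase panel scoring: each value is the percentage of enzyme activity remaining relative to a DMSO-only control. An activity statistically indistinct from DMSO control was scored "no hit".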

[4] = target: Dual specificity mitogen-activated protein kinase kinase 2 (Homo sapiens) (UniProt P36507); test: Inhibition of MEK2 at 3 uM
[5] = target: Serine/threonine-protein kinase pim-2 (Homo sapiens) (UniProt Q9P1W9); test: Inhibition of PIM2 at 3 uM
[6] = target: Phosphatidylinositol 4,5-bisphosphate 3-kinase catalytic subunit alpha isoform (Homo sapiens) (UniProt P42336); test: Inhibition of PIK3CA at 3 uM
[7] = target: Serine/threonine-protein kinase RIO3 (Homo sapiens) (UniProt O14730); test: Inhibition of RIOK3 at 3 uM
Serine/threonine-protein kinase RIO3 (Homo sapiens), sequence (O14730 whole entry): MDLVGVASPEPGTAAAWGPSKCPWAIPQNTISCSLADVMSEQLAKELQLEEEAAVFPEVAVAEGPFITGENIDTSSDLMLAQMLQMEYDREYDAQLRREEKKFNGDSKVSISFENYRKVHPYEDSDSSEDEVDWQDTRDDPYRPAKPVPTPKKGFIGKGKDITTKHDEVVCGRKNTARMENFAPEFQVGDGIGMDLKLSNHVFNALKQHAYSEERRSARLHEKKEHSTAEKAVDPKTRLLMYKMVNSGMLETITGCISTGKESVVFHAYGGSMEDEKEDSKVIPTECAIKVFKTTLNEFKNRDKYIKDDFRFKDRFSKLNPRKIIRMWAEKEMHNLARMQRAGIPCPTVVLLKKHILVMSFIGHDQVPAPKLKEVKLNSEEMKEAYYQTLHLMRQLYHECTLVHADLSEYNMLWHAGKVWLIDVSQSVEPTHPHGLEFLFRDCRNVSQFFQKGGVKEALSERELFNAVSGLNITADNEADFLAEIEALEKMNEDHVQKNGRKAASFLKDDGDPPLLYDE

[8] = target: Alpha-1A adrenergic receptor (Rattus norvegicus) (UniProt P43140); test: Inhibition of rat adrenergic alpha1A receptor at 3 uM
Rattus norvegicus [9] = species: Rattus norvegicus; conditions: 3 uM
[10] = target: MAP kinase-activated protein kinase 2 (Homo sapiens) (UniProt P49137); test: Inhibition of MAPKAPK2 at 3 uM
MAP kinase-activated protein kinase 2 (Homo sapiens), sequence (P49137 whole entry, looked up): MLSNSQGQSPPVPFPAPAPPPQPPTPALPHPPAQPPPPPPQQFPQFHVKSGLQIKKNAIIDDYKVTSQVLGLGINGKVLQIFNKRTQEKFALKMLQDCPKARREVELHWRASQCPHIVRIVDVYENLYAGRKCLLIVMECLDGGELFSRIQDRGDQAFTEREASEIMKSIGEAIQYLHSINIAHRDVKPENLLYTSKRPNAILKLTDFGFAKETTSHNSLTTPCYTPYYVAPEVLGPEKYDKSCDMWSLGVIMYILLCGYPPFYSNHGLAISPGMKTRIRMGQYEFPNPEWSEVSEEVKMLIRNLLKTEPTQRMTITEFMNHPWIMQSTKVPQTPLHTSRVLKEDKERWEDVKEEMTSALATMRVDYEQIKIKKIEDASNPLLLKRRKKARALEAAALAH

[11] = target: Serine/threonine-protein kinase ULK2 (Homo sapiens) (UniProt Q8IYT8); test: Inhibition of ULK2 at 3 uM
in vivo = conditions: Sprague-Dawley, rat, plasma, iv, 1 mg/kg
[12] = target: Calcium/calmodulin-dependent protein kinase type II subunit beta (Homo sapiens) (UniProt Q13554); test: Inhibition of CAMK2B at 3 uM
Calcium/calmodulin-dependent protein kinase type II subunit beta (Homo sapiens), sequence (Q13554 whole entry): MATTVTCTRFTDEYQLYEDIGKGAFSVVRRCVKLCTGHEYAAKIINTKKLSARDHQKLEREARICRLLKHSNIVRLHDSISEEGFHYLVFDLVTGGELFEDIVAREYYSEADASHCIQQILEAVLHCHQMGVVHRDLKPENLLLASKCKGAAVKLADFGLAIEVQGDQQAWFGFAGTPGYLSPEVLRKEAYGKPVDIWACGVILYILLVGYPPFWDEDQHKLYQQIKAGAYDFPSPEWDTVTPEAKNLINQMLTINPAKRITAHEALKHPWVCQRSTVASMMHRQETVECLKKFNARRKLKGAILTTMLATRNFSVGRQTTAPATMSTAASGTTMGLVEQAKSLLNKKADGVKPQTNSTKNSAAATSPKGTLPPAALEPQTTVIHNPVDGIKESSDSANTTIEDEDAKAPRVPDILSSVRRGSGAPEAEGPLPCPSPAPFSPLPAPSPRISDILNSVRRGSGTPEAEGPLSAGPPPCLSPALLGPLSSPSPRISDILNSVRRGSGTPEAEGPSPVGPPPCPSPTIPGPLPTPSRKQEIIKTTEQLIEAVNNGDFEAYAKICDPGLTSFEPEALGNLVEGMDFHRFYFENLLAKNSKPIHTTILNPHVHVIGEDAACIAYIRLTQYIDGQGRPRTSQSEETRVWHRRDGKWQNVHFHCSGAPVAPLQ

[13] = target: Rho-associated protein kinase 2 (Homo sapiens, UniProt O75116); test: Inhibition of ROCK2 at 3 uM
[14] = target: Protein-tyrosine kinase 6 (Homo sapiens) (UniProt Q13882); test: Inhibition of PTK6 at 3 uM
[15] = target: Cyclin-dependent kinase 5 (Homo sapiens) (UniProt Q00535); test: Inhibition of CDK5 at 3 uM
[16] = target: Protein kinase C epsilon type (Homo sapiens) (UniProt Q02156); test: Inhibition of PRKCE at 3 uM
[17] = target: Sodium-dependent dopamine transporter (Homo sapiens) (UniProt Q01959); test: Inhibition of human DAT at 3 uM; in short: as §1
[18] = target: Serine/threonine-protein kinase 25 (Homo sapiens) (UniProt O00506); test: Inhibition of YSK1 at 3 uM
Serine/threonine-protein kinase 25 (Homo sapiens), sequence (O00506 whole entry, looked up): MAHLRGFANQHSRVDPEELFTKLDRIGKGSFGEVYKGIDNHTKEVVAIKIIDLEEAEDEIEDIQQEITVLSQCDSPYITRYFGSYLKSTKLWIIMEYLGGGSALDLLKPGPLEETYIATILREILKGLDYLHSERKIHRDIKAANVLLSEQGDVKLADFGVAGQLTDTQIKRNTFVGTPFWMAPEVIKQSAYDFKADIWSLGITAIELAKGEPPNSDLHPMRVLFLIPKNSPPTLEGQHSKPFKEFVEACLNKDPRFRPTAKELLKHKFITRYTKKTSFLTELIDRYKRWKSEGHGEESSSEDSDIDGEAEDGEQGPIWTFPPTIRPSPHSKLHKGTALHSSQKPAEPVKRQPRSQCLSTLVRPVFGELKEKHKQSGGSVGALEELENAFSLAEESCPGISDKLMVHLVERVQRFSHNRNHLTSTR

[19] = target: Cyclin-dependent kinase 9 (Homo sapiens) (UniProt P50750); test: Inhibition of CDK9 at 3 uM
[20] = target: Serine/threonine-protein kinase RIO1 (Homo sapiens) (UniProt Q9BRS2); test: Inhibition of RIOK1 at 3 uM
[21] = test system: Tyrosine-protein kinase ABL1 (Homo sapiens), P00519 [F317I]; test: Inhibition of ABL1 F317I mutant at 3 uM
[22] = target: Serine/threonine-protein kinase 32C (Homo sapiens) (UniProt Q86UX6); test: Inhibition of YANK3 at 3 uM
[23] = target: Mitogen-activated protein kinase kinase kinase kinase 2 (Homo sapiens) (UniProt Q12851); test: Inhibition of MAP4K2 at 3 uM
[24] = target: Mitogen-activated protein kinase kinase kinase 12 (DLK) (Homo sapiens) (UniProt Q12852); test: Inhibition of DLK at 3 uM
[25] = test system: Tyrosine-protein kinase ABL1 (Homo sapiens), P00519 [E255K]; test: Inhibition of ABL1E255K mutant at 3 uM
[26] = target: Serine/threonine-protein kinase 32B (Homo sapiens) (UniProt Q9NY57); test: Inhibition of YANK2 at 3 uM
[27] = target: Mitogen-activated protein kinase 8 (Homo sapiens) (UniProt P45983); test: Inhibition of JNK1 at 3 uM
Mitogen-activated protein kinase 8 (Homo sapiens), sequence (P45983 whole entry): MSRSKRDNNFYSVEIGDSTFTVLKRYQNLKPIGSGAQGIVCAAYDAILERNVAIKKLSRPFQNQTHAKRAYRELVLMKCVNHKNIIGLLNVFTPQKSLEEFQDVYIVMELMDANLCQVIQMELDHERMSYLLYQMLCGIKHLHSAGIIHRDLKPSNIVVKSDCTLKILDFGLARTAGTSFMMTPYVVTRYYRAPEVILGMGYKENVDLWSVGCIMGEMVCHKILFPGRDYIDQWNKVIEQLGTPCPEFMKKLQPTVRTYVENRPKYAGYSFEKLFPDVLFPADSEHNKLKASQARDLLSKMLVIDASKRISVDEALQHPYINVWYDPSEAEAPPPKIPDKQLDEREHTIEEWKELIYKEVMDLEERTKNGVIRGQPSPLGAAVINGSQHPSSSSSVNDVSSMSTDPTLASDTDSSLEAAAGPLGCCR

[28] = target: Testis-specific serine/threonine-protein kinase 1 (Homo sapiens) (UniProt Q9BXA7); test: Inhibition of TSSK1 at 3 uM
Testis-specific serine/threonine-protein kinase 1 (Homo sapiens), sequence (Q9BXA7 whole entry): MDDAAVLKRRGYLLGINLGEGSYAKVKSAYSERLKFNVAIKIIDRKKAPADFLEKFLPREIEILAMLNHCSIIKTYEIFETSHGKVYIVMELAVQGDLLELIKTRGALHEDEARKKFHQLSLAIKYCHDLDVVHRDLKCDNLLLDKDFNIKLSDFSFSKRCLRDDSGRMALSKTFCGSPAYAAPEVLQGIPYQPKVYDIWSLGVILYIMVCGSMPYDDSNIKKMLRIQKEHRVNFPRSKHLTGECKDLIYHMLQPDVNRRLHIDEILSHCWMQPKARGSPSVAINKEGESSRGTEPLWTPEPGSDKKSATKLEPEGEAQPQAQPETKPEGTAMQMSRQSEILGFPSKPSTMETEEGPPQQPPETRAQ

[29] = target: T1, Epidermal growth factor receptor (Homo sapiens) (UniProt P04626+P00533+Q15303+P21860); test: Inhibition of EGFR E746-A750del mutant at 3 uM; type: protein assay
[30] = target: Sodium-dependent noradrenaline transporter (Homo sapiens) (UniProt P23975); test: Inhibition of human NET at 3 uM; in short: as §1
[31] = target: Casein kinase I isoform epsilon (Homo sapiens) (UniProt P49674); test: Inhibition of CSNK1E at 3 uM
[32] = target: MAP kinase-interacting serine/threonine-protein kinase 1 (Homo sapiens) (UniProt Q9BUB5); test: Inhibition of MKNK1 at 3 uM
MAP kinase-interacting serine/threonine-protein kinase 1 (Homo sapiens), sequence (Q9BUB5 whole entry, looked up): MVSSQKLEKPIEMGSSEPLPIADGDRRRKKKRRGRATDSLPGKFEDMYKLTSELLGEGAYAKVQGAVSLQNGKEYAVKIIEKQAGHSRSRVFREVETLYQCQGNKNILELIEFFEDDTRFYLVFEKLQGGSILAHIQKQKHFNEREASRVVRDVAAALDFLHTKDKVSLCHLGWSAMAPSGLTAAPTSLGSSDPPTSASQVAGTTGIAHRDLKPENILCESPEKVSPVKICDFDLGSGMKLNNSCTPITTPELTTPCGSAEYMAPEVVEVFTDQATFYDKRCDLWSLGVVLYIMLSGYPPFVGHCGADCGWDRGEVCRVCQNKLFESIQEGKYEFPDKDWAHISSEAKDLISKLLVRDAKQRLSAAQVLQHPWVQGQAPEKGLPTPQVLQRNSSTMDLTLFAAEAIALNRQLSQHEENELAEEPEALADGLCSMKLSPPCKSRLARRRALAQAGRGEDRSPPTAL

[33] = target: Serine/threonine-protein kinase PAK 4 (Homo sapiens) (UniProt O96013); test: Inhibition of PAK4 at 3 uM
[34] = test system: Serine/threonine-protein kinase B-raf (Homo sapiens), P15056 [V600E]; test: Inhibition of BRAF V600E mutant at 3 uM
Serine/threonine-protein kinase B-raf (Homo sapiens), P15056 [V600E], sequence (P15056 whole entry V600E): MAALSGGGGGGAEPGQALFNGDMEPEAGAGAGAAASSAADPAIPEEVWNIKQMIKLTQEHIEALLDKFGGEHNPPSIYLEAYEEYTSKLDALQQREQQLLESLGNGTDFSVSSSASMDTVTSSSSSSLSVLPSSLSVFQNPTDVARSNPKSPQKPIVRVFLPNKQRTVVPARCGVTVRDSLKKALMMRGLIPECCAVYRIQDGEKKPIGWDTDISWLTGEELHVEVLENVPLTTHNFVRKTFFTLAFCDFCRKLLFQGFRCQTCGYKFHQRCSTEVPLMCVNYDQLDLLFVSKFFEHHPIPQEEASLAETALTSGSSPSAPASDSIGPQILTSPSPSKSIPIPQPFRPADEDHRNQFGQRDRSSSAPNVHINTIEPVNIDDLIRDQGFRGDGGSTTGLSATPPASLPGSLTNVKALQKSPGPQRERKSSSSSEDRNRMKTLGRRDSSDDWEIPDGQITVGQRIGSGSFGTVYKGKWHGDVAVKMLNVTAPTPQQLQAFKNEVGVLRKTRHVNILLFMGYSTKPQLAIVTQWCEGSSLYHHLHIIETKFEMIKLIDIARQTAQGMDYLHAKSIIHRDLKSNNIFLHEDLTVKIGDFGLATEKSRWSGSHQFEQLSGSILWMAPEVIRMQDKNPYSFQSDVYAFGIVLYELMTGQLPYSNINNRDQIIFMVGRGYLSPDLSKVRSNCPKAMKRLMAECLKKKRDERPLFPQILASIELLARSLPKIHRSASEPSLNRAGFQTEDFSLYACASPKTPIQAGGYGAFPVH

[35] = target: Receptor tyrosine-protein kinase erbB-2 (Homo sapiens) (UniProt P04626); test: Inhibition of ERBB2 at 3 uM; in short: as §2
Rattus norvegicus [36] = species: Rattus norvegicus; conditions: 3 uM; remark: listed apart in the source
[37] = target: T1, Epidermal growth factor receptor (Homo sapiens); test: Inhibition of EGFR L747-T751del,Sins mutant at 3 uM; type: protein assay
[38] = test system: Epidermal growth factor receptor (Homo sapiens), P00533 [L861Q]; test: Inhibition of EGFR L861Q mutant at 3 uM; type: protein assay; in short: as §2
[39] = target: Phosphatidylinositol 4,5-bisphosphate 3-kinase catalytic subunit delta isoform (Homo sapiens) (UniProt O00329); test: Inhibition of PIK3CD at 3 uM
[40] = target: RAC-beta serine/threonine-protein kinase (Homo sapiens) (UniProt P31751); test: Inhibition of AKT2 at 3 uM
[41] = target: Aurora kinase B (Homo sapiens) (UniProt Q96GD4); test: Inhibition of AURKB at 3 uM
Aurora kinase B (Homo sapiens), sequence (Q96GD4 whole entry): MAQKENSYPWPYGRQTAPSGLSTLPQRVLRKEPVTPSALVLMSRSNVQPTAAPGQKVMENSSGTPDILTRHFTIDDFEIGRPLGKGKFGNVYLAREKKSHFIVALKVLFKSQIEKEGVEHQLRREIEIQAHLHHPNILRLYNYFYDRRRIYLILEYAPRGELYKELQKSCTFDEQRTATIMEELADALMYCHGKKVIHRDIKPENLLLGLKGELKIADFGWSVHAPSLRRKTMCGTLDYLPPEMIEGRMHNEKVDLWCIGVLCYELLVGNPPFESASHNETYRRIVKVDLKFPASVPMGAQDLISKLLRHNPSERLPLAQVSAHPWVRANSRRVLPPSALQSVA

[42] = target: Serine/threonine-protein kinase tousled-like 1 (Homo sapiens) (UniProt Q9UKI8); test: Inhibition of TLK1 at 3 uM
[43] = target: Insulin receptor-related protein (Homo sapiens) (UniProt P14616); test: Inhibition of INSRR at 3 uM
[44] = target: Wee1-like protein kinase 2 (Homo sapiens) (UniProt P0C1S8); test: Inhibition of WEE2 at 3 uM
Wee1-like protein kinase 2 (Homo sapiens), sequence (P0C1S8 whole entry, looked up): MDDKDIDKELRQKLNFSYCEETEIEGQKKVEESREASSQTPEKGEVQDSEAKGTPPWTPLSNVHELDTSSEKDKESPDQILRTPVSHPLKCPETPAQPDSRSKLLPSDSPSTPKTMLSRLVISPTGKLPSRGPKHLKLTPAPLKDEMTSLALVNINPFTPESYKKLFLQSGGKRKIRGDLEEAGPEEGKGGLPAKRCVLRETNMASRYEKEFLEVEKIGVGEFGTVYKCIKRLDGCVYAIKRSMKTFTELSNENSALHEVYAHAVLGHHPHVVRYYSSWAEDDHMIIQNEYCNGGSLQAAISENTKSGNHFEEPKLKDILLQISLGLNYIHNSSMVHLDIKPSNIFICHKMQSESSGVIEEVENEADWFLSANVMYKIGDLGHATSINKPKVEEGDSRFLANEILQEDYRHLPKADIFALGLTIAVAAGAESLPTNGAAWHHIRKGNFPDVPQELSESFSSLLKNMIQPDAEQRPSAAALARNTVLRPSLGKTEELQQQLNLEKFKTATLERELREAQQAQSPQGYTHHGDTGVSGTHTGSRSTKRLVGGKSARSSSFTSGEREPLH

Compound: CN(C)CCOc1cc(-c2cn[nH]c2)ccc1NC(=O)C1COc2ccccc2O1 (stereo not given) [SR-3677]
- inhibition [1]: < 10%
- inhibition [2]: 6%
- inhibition [3]: < 10%
- inhibition [4]: < 10%
- inhibition [5]: < 10%
- inhibition [6]: < 10%
- inhibition [7]: < 10%
- inhibition [8]: 53%
- inhibition (Rattus norvegicus [9]): 47%
- inhibition [10]: < 10%
- inhibition [11]: < 10%
- AUC (in vivo): 0.7 µM·h
- inhibition [12]: < 10%
- inhibition [13]: 99.6%
- inhibition [14]: < 10%
- inhibition [15]: < 10%
- inhibition [16]: < 10%
- inhibition [17]: 37%
- inhibition [18]: < 10%
- inhibition [19]: < 10%
- inhibition [20]: < 10%
- inhibition [21]: < 10%
- inhibition [22]: < 10%
- inhibition [23]: < 10%
- inhibition [24]: < 10%
- inhibition [25]: < 10%
- inhibition [26]: < 10%
- inhibition [27]: < 10%
- inhibition [28]: < 10%
- inhibition [29]: < 10%
- inhibition [30]: 16%
- inhibition [31]: < 10%
- inhibition [32]: < 10%
- inhibition [33]: < 10%
- inhibition [34]: < 10%
- inhibition [35]: < 10%
- inhibition (Rattus norvegicus [36]): -1%
- inhibition [37]: < 10%
- inhibition [38]: < 10%
- inhibition [39]: < 10%
- inhibition [40]: < 10%
- inhibition [41]: < 10%
- inhibition [42]: < 10%
- inhibition [43]: < 10%
- inhibition [44]: < 10%
